Screening results as filed in PubChem BioAssay.
Sampled rows, rich in hits. Any-hit rate of the full collection: about 3.2%.
DAX1 inh-1: inhibits human nuclear receptor DAX1 | hit rate 0.99% among 340,000 | P51843 | HEK293 Gal4-DAX1 luciferase reporter, luminescence | AID 504766 | inhibition, % at 6.75 µM;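 active means inhibition above the mean over all tested compounds plus 3 SD, cut at about 4.2% in these data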;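 further: 0% = DAX1-transfected cells with DMSO and 100% = empty-vector control cells with DMSO; inhibition shows as a rise in luminescence from relieved DAX1 repression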
DAX1 inh-2: blocks DAX1 repression of SF-1 activated StAR promoter | hit rate 1.1% among 370,000 | AID 652010 | inhibition, % at 6.8 µM | HEK293T StAR-luciferase reporter, SF-1/DAX-1 repression relief;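 active means inhibition above the mean over all tested compounds plus 3 SD, cut at about 3.6% in these data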;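 further: 0% = DAX-1 cells with DMSO and 100% = cells lacking DAX-1 with DMSO; higher inhibition means more luminescence from relief of DAX-1 repression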
NR2E3 ag-1: agonists of human nuclear receptor NR2E3. Q9Y5X4. GST-NR2E3/biotin-RetCOR TR-FRET, 1536-well. inhibition of corepressor binding, % at 4.78 µM. hit rate 0.12% among 320,000. AID 2300;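 active means percent inhibition above the cutoff of mean plus 3 SD of all tested compounds, set per screening campaign, cut at about 20% in these data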;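 further: 0% = DMSO wells and 100% = biotin wells as full block of FRET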
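system = GST-tagged NR2E3 plus biotinylated RetCOR corepressor | input = 1.35 nM GST-NR2E3 | also added = 7 nM biotin-RetCOR | schedule = 5 h incubation at 4 °C | measured by = TR-FRET with europium anti-GST and streptavidin-D2, 340 nm excitation | read-out = percent loss of FRET ratio relative to control wells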
NR2E3 ag-2: agonists of human NR2E3 nuclear receptor | Q9Y5X4 | CHO-S Gal4-NCOR/VP16-NR2E3 two-hybrid, luciferase | inhibition of corepressor binding, % at 3.98 µM | hit rate 0.35% among 360,000 | AID 602229;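 active means inhibition above the mean of all tested compounds plus 3 SD, cut at about 70% in these data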;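 further: 0% = DMSO with NR2E3 transfected cells and 100% = cells lacking NR2E3 construct; higher means lower luciferase signal from less NR2E3 corepressor binding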
GASC-1 inh: inhibitors of human GASC-1 (JMJD2C) demethylase; GST-JMJD2C(1-420) H3K9me3 demethylation, DELFIA europium; inhibition, % at 2.35 µM; hit rate 0.069% among 330,000;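 active means more than half of a compound's replicate wells show inhibition beyond 50%, single wells judged on their own value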;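 further: signal counts dimethyl H3K9 product captured on neutravidin plate; 0% = median of DMSO wells and 100% = 0.3 times that DMSO median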
Target sequence (Q9H3R0 1-420 limits assumed): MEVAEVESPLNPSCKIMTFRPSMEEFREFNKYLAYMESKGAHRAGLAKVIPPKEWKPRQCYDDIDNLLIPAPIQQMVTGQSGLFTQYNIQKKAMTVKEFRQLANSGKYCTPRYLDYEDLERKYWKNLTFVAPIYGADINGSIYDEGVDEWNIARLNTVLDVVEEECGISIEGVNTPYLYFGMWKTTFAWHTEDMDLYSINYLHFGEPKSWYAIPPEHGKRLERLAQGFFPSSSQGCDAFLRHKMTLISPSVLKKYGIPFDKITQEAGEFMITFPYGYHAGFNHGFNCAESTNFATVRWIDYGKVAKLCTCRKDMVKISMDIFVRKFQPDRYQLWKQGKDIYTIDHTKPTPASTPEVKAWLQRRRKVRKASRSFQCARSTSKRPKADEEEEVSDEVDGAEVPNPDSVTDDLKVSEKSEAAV
SMARCA2 activ: increases SMARCA2 function in MMTV reporter cells; hit rate 1% among 370,000; MG213 cells, MMTV-luciferase reporter, dexamethasone, overnight; activation, % at 9.1 µM; in the data active means activation above about 7.8%;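 further: 0% = vehicle wells and 100% = reference activator wells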
DAX1 conf: NR0B1 (human) inhibition, confirmation; shares compounds with DAX1 inh-2; HEK293T StAR-promoter luciferase reporter, SF-1/DAX-1 repression; inhibition, % at 6.8 µM; hit rate 87% among 2,400;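 active means inhibition above the average of every tested compound plus 3 SD, cut at about 3.8% in these data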;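 further: 0% = DAX-1 cells with DMSO and 100% = no DAX-1 control cells with DMSO; active compounds raise luminescence by relieving repression of the StAR reporter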
SF1 mutant ctr: counter-screen for DAX1 inhibitors: nonselective inhibitors with SF-1 AF2 mutant | inhibition, % at 6.8 µM | AID 652136 | HEK293 StAR-luciferase, luminescence | hit rate 78% among 2,400 | shares compounds with DAX1 inh-2;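 active means inhibition above the mean of all tested compounds plus 3 SD, cut at about 3% in these data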;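 further: 0% = DAX-1 transfected cells with DMSO and 100% = cells without DAX-1 with DMSO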
* = called active by the depositor; · = not tested or not shown.

SMILES	DAX1 inh-1	DAX1 inh-2	NR2E3 ag-1	NR2E3 ag-2	GASC-1 inh	SMARCA2 activ	DAX1 conf	SF1 mutant ctr
O=C1c2ccccc2C(=O)N1CCOc1ccccc1Cl	1	8.0*	-3	-99	-31	2	3.8*	4.3*
O=C(/C=C/c1cccs1)N1CCc2ccccc21	1	7.3*	1	-180	-2	1	19*	8.4*
C=CCOC(=O)C1=C(C)NC(SCC(=O)N(CC)CC)=C(C#N)C1c1ccccc1 (stereo not given)	-3	-1	0	-12	-5	-6	·	·
O=C(/C=C/c1ccc(Br)cc1)NC(=O)c1ccccc1O	0	3	0	-16	-10	3	·	·
O=C(Nc1nnc(SCc2ccccc2F)s1)C1=COCCO1	0	5.8*	3	-159	10	4	6.4*	2
O=C(Nc1ccc2c(c1)OCO2)c1ccccn1	1	8.8*	5	-149	11	3	9.9*	7.1*
Cc1ccc(C(=O)Nc2ccc3nccnc3c2)cc1	-2	5.3*	1	-78	4	0	17*	8.3*
CCOc1ccc(OCc2cccc(C(=O)O)c2)cc1	-6	6.6*	-1	-133	-3	0	15*	7.9*
C=CCn1c(COc2ccccc2)nnc1SCC(=O)Nc1ccc(Oc2ccccc2)cc1	·	0	·	·	·	-2	·	·
C/C(=N\NC(=O)c1ccccc1O)c1ccc(NC(=O)Cc2ccccc2)cc1	0	7.2*	-2	-73	-4	4	6.3*	3.6*
O=C(NC1CCCC1)C1CCN(S(=O)(=O)c2ccc3[nH]c(=O)oc3c2)CC1	·	-1	·	·	·	0	·	·
CN1C(=O)c2cc(NC(=O)Nc3ccccc3F)ccc2OC[C@H]2O[C@@H](CC(=O)NCc3ccc(-c4ccccc4)cc3)CC[C@@H]21	·	0	·	·	·	-3	·	·
O=[N+]([O-])c1cccc(COc2ccc(CN3CCOCC3)cc2)c1	2	7.2*	·	-89	·	3	9.8*	5.5*
O=C(Nc1nccs1)c1ccc([N+](=O)[O-])cc1	1	0	-1	-10	-10	2	·	·
O=C(CNC(=O)c1ccc2c(c1)OCO2)Nc1ncccc1O	1	5.3*	0	-60	-5	1	6.1*	3.7*
O=C(/C=C/c1ccc(O)c(O)c1)NC(=O)c1ccccc1O	0	4.6*	-1	-67	-5	5	8.1*	4.0*
N#C/C(=N\Nc1ccc(F)cc1)C(=N)N1CCCCC1	5.3*	6.0*	0	-164	3	7.8*	18*	7.1*
CCC(NC(=O)c1ccc2c(ccn2Cc2cccc(-c3ccccc3C(=O)O)c2)c1)c1ccccc1 (stereo not given)	·	-2	·	·	·	0	·	·
Cc1ccc(-c2nc3ccc(Cl)cn3c2CC2CCCCC2)cc1	·	4.8*	·	-136	·	3	8.5*	5.5*
O=C(/C=C/Nc1ccc(F)cc1F)c1ccco1	-1	7.5*	2	-114	-11	7	7.2*	2
Cn1c(-c2ccccc2)cc2onc(-c3ccccc3)c2c1=O	2	3	0	-60	3	1	·	·
COc1ccc2oc(=O)c(C(=O)Nc3ccccc3O)cc2c1	-1	5.6*	1	-150	-5	5	11*	6.8*
NNC(=O)CSc1cccc2cccnc12	0	0	0	-17	5	-1	·	·
COCCN1CCc2c(C)nc3c(-c4ccc(OC)c(OC)c4)cnn3c21	0	0	-7	-29	2	5	·	·
O=C(N/N=C/c1cc(Br)c(O)c(Br)c1)c1cc2c(ccc3ccccc32)o1	-1	5.2*	·	-30	6	-2	3	1
COCCCNc1ccn2nc(-c3ccccc3)cc2n1	·	6.5*	·	-107	·	1	15*	5.0*
